This note sets out measurements from ChEMBL document CHEMBL1149314, “Synthesis of AZT 5'-triphosphate mimics and their inhibitory effects on HIV-1 reverse transcriptase” (J Med Chem, 2004).

Data set [1] is described as follows: Inhibition of HIV1 reverse transcriptase. Further details: species or system Human immunodeficiency virus 1. An outline of the steps: (§1)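 HIV reverse transcriptase (type B, 66 kDa subunit) at 2 nM with 1 µg/mL primed poly(A) RNA and 5 µM dTTP, in 50 mM Tris-HCl pH 8.1, 6.5 mM MgCl2, 100 mM NaCl and 10 mM DTT. Compounds were tested up to 500 µM final. Reactions were started with enzyme, run 10 min at 37 °C and stopped with EDTA. DNA was read by PicoGreen fluorescence (ex 480/em 538 nm), with no-enzyme or no-dTTP blanks. Percent inhibition was blank-corrected; Ki came from titration fitted to a competitive model.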

The test system of data set [2] is Human immunodeficiency virus 1. Briefly: Inhibition of HIV1 reverse transcriptase at 0.5 uM. The method in brief:
as §1

In data set [3] the test system is Serum. Briefly: (§2) Stability in fetal calf serum at 500 uM at 37 degC. In kind it is ADME, cell-free, Bos taurus. The settings on record: cattle, serum, 500 µM. An outline of the steps:
(§3)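 Fetal calf serum at 10% v/v final, with 500 µM nucleotide mimic in 50 mM Tris-HCl pH 7.4 and 0.1 mM MgCl2, at 37 °C. Timed aliquots were quenched in cold methanol, extracted, dried and run on ion-pair reverse-phase HPLC. Half-life came from remaining parent through 48 h, given as >48 h if over 50% remained; unmodified nucleoside triphosphates were positive controls.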

Data set [4] is described as follows: as §2. The format is ADME, cell-free, Bos taurus. The conditions noted are these: cattle, fetal calf serum. The method in brief:
as §3

Data set [5] is described as follows: Stability in CEM cell extract. In kind it is ADME. The conditions noted are these: human, CEM (CCRF-CEM) cell extract. The method in brief: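 Clarified lysate of CEM cells (10^7 cells per 100 µL Tris/glycerol/Triton buffer, freeze-thaw lysed) at 50% v/v, with 500 µM nucleotide mimic in 50 mM Tris-HCl pH 7.4 and 0.1 mM MgCl2, at 37 °C. Samples were taken from 0 to 48 h into cold methanol, dried and analysed by ion-pair reverse-phase HPLC. Half-life came from remaining parent, given as >48 h if over 50% remained intact; unmodified NTPs were controls.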

Some results are limits rather than exact numbers.

By Ki is commonly meant a measure of affinity in units of concentration, obtained from inhibition or displacement. `CNP(=O)(O)C(F)(F)P(=O)(O)OP(=O)(O)OC[C@@H]1O[C@H](n2cc(C)c(=O)[nH]c2=O)C[C@H]1N=[N+]=[N-]` registered an inhibitory constant (Ki) in data set [1] of 124 nM.

`Cc1cn([C@@H]2C[C@@H](N=[N+]=[N-])[C@H](COP(=O)(O)OP(=O)(O)C(F)(F)P(=O)(O)Nc3ccccc3)O2)c(=O)[nH]c1=O` displayed an inhibition constant (Ki) in data set [1] of 254 nM.

In data set [1], `Cc1cn([C@@H]2C[C@@H](N=[N+]=[N-])[C@H](COP(=O)(O)OP(=O)(O)C(F)(F)P(=O)(O)O)O2)c(=O)[nH]c1=O` had a Ki of 41 nM.

Compound `COP(=O)(O)C(F)(F)P(=O)(O)OP(=O)(O)OC[C@@H]1O[C@H](n2cc(C)c(=O)[nH]c2=O)C[C@H]1N=[N+]=[N-]` registered a Ki in data set [1] of 597 nM. Against the preceding compound, the Ki is about 15-fold higher.

In turn, `CCNP(=O)(O)C(F)(F)P(=O)(O)OP(=O)(O)OC[C@@H]1O[C@H](n2cc(C)c(=O)[nH]c2=O)C[C@H]1N=[N+]=[N-]` showed a Ki in data set [1] of 415 nM.

Regarding `Cc1cn([C@@H]2C[C@@H](N=[N+]=[N-])[C@H](COP(=O)(O)OP(=O)(O)C(F)(F)P(=O)(O)Oc3ccccc3)O2)c(=O)[nH]c1=O`, the inhibitory constant (Ki) in data set [1] amounted to 303 nM. This Ki and that of the compound before are within 1.5-fold of each other.

Compound `Cc1cn([C@@H]2C[C@@H](N=[N+]=[N-])[C@H](COP(=O)(O)OP(=O)(O)C(F)(F)P(N)(=O)O)O2)c(=O)[nH]c1=O` showed an inhibitory constant (Ki) in data set [1] of 234 nM.

Usually inhibition stands for the share of the control response that was lost under treatment. `Cc1cn([C@@H]2C[C@@H](N=[N+]=[N-])[C@H](COP(=O)(O)C(F)(F)P(=O)(O)OP(=O)(O)c3ccccc3)O2)c(=O)[nH]c1=O` showed an inhibition in data set [2] of 11.5%.

The compound `Cc1cn([C@@H]2C[C@@H](N=[N+]=[N-])[C@H](COP(=O)(O)OP(=O)(O)C(F)(F)P(=O)(O)N=[N+]=[N-])O2)c(=O)[nH]c1=O` gave an inhibition in data set [2] of 24%.

In data set [2], `Cc1cn([C@@H]2C[C@@H](N=[N+]=[N-])[C@H](COP(=S)(S)OP(=O)(O)C(F)(F)P(=O)(O)O)O2)c(=O)[nH]c1=O` (stereo partly drawn) returned an inhibition of 19%.

The compound `BP(=O)(OC[C@@H]1O[C@H](n2cc(C)c(=O)[nH]c2=O)C[C@H]1N=[N+]=[N-])OP(=O)(O)C(Cl)(Cl)P(=O)(O)O` (single isomer, unassigned) registered an inhibition constant Ki in data set [1] of 93 nM. This compound also showed a t1/2 in data set [3] of 45 h.

Regarding `BP(=O)(OC[C@@H]1O[C@H](n2cc(C)c(=O)[nH]c2=O)C[C@H]1N=[N+]=[N-])OP(=O)(O)C(F)P(=O)(O)O` (single isomer, unassigned), the affinity in data set [1], expressed as Ki, was 27 nM.

What is called half-life is the time needed for the level to fall by half in the phase considered. As to `BP(=O)(OC[C@@H]1O[C@H](n2cc(C)c(=O)[nH]c2=O)C[C@H]1N=[N+]=[N-])OP(=O)(O)C(F)(F)P(=O)(O)O` (single isomer, unassigned; diastereomer I), the Ki in data set [1] is 9.5 nM. In addition, the half-life at 500 µM in data set [4] was greater than 48 h. This compound registered a half-life in data set [5] greater than 48 h.

`BP(=O)(OC[C@@H]1O[C@H](n2cc(C)c(=O)[nH]c2=O)C[C@H]1N=[N+]=[N-])OP(=O)(O)C(Cl)(Cl)P(=O)(O)O` (single isomer, unassigned; diastereomer II) registered a Ki in data set [1] of 74 nM. The same compound gave a half-life at 500 µM in data set [4] greater than 48 h. Moreover, in data set [5], the half-life is greater than 48 h.

In data set [1], `BP(=O)(OC[C@@H]1O[C@H](n2cc(C)c(=O)[nH]c2=O)C[C@H]1N=[N+]=[N-])OP(=O)(O)C(F)(F)P(=O)(O)O` (single isomer, unassigned; diastereomer II) returned an inhibitory constant (Ki) of 4560 nM.

On to `BP(=O)(OC[C@@H]1O[C@H](n2cc(C)c(=O)[nH]c2=O)C[C@H]1N=[N+]=[N-])OP(=O)(O)C(F)P(=O)(O)O` (single isomer, unassigned; diastereomer IV), for which the inhibition in data set [2] was 49%.

In data set [1], `BP(=O)(OC[C@@H]1O[C@H](n2cc(C)c(=O)[nH]c2=O)C[C@H]1N=[N+]=[N-])OP(=O)(O)OP(=O)(O)O` (single isomer, unassigned; form 1) gave a Ki of 9.6 nM. The t1/2 in data set [3] turned out to be 6 h.

For `BP(=O)(OC[C@@H]1O[C@H](n2cc(C)c(=O)[nH]c2=O)C[C@H]1N=[N+]=[N-])OP(=O)(O)OP(=O)(O)O` (single isomer, unassigned; form 2), the half-life at 500 µM in data set [4] was 6 h.

`Nc1ncnc2c1ncn2[C@@H]1O[C@H](COP(=O)(O)OP(=O)(O)OP(=O)(O)O)[C@@H](O)[C@H]1O` [ADENOSINE TRIPHOSPHATE] gave a half-life at 500 µM in data set [4] of 2 h.

For the compound `Cc1cn([C@H]2C[C@H](O)[C@@H](COP(=O)(O)OP(=O)(O)OP(=O)(O)O)O2)c(=O)[nH]c1=O` [DEOXYTHYMIDINE_TRIPHOSPHATE], the half-life at 500 µM in data set [4] was 2 h.

`Cc1cn([C@H]2C[C@H](N=[N+]=[N-])[C@@H](COP(=O)(O)OP(=O)(O)OP(=O)(O)O)O2)c(=O)[nH]c1=O` [ZIDOVUDINE TRIPHOSPHATE] gave an inhibitory constant (Ki) in data set [1] of 8.4 nM. Further, the half-life at 500 µM in data set [4] was 2 h.
